Results collected from several papers.
Compare with care: the assays were run in different laboratories. Values after ≈ are worked out from the molar mass of the structure shown.

| Structure (SMILES) | organism | assay | system | setting | endpoint | value |
| --- | --- | --- | --- | --- | --- | --- |
| CC1(F)CN(C(=O)Cn2c(=O)c(C(=O)NCc3ccc(Cl)cc3)cc3nc(N4CCN(CC(=O)O)C4=O)cnc32)C1 | Human betaherpesvirus 5 | viral replication, inhibitor | AD169 | – | EC50 | 1270 nM |
| CN(C)c1cc(NC(=O)Cc2cncnc2)c(O)c2c1C[C@H]1C[C@H]3[C@H](N(C)C)C(O)=C(C(N)=O)C(=O)[C@@]3(O)C(O)=C1C2=O | Mycobacterium tuberculosis | microbial growth, broth dilution | H37RV | 7 days, pH 7.4 | MIC | 0.4 µg/mL (≈ 0.675 µM) |
| O=C(Cn1ccnc1[N+](=O)[O-])NCc1ccccc1 | Trypanosoma cruzi | parasite growth, absorbance | MRC5 | intracellular, amastigote | IC50 | 2000 to 5000 nM |
| Cc1ccc(Cn2cc(C(=O)NN)c(=O)c3cc(Oc4ccccc4)ccc32)cc1 | Trypanosoma cruzi | parasite growth | MRC5 | intracellular, amastigote | EC50 | 44000 nM |
| OC(Cn1cncn1)(Cn1cncn1)c1ccc(F)cc1F | Trypanosoma cruzi | parasite growth, resazurin | – | 24 h, trypomastigote | IC50 | 23600 nM |
| O=C(Cn1ccnc1[N+](=O)[O-])NCc1ccccc1 | Trypanosoma cruzi | parasite growth | MRC5 | intracellular, amastigote | EC50 | 1600 nM |
| CN1CCN(c2cnc3c(cc(C(=O)NCc4ccc(Cl)cc4)c(=O)n3CC(=O)N3CC(C)(F)C3)n2)C1=O | Human betaherpesvirus 5 | viral replication, inhibitor | AD169 | – | EC50 | 130 nM |
| CN(C)c1cc(NC(=O)Cc2ncccn2)c(O)c2c1C[C@H]1C[C@H]3[C@H](N(C)C)C(O)=C(C(N)=O)C(=O)[C@@]3(O)C(O)=C1C2=O | Mycobacterium tuberculosis | microbial growth, broth dilution | H37RV | 7 days, pH 7.4 | MIC | 0.8 µg/mL (≈ 1.35 µM) |
